In ChEMBL document CHEMBL2439985, “Multifunctional cyclic D,L-α-peptide architectures stimulate non-insulin dependent glucose uptake in skeletal muscle cells and protect them against oxidative stress” (J Med Chem, 2013):
pEC50: −log10 of the molar value. Blank lines part the entries; values can stand above or below the compound they belong to. The source made the active and inactive calls. No cut-off for these calls is given here.

Experiments:
[1] = Antioxidant activity assessed as inhibition of H2O2-induced ROS production by DCFH assay; assay type: functional
Procedure, shortened: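 DCFH oxidation assay: H2O2 (0.5 mM) was incubated with DCFH with or without the test agent, and the DCF formed was read fluorometrically. Free His and Trolox served as controls.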

[2] = Induction of self-assembly of the compound in phosphate buffer at 100 uM after 2 days by uranyl acetate staining-based TEM analysis; assay type: physicochemical; settings: 48 h
Procedure, shortened: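 Peptide (100 μM) was aged 2 days in phosphate buffer and negatively stained 30 s with 2% uranyl acetate. Nanotube formation was examined by TEM at 120 kV.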

[3] = Antioxidant activity assessed as inhibition of H2O2-induced hydroxyl radical formation by EPR spectroscopic analysis in presence of Fe2+; assay type: functional
Procedure, shortened: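 Hydroxyl radicals came from a Fenton reaction: H2O2 (10 mM), FeSO4·7H2O (10 mM) and DMPO spin trap (40 mM), with peptide at 1−1000 μM. Samples were diluted in 15 mM phosphate buffer, pH 7.4, and read immediately by EPR. The spin-adduct signal was integrated.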

[4] = Drug degradation in H2O2 solution at 2.7 mM after 1 month by HPLC/MS/NMR analysis in presence of Fe2+; assay type: physicochemical; settings: H2O2 solution with Fe2+; read-out: Drug degradation
[5] = Induction of self-assembly of the compound in DMSO at 1 uM by fluorescence spectroscopic analysis; assay type: physicochemical
Procedure, shortened: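 Self-assembly of NBD-labelled peptide (1 μM) in 1:1 DMSO/MES (25 mM, pH 6.6) was followed as fluorescence decrease over time.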

[6] = Cellular uptake in intracellular vesicle of rat L6 cells at 10 uM after 4 hrs by WGA/Hoechst staining-based confocal fluorescent microscopic analysis; assay type: ADME, cell-based; settings: l6, 4 h
Procedure, shortened: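 Live L6 myotubes on glass-bottom dishes were given NBD-labelled peptide (10 μM) for 4 h in medium with 1% FBS, then washed. Nuclei were stained with Hoechst and membranes with Alexa Fluor-WGA. Imaging was by confocal microscopy at 37 °C.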

L6 [7] = assay: Antihyperglycemic activity in rat L6 cells assessed as increase in [3H]dGlc uptake at 25 uM after 6 to 12 hrs by liquid scintillation counting analysis; assay type: functional, cell-based
L6 [8] = assay: Antiapoptotic activity in rat L6 cells assessed as suppression of 23.5 mM D-glucose-induced JNK-46 phosphorylation at 25 uM after 8 hrs by Western blot analysis; assay type: functional, cell-based
Procedure, shortened: (§1)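 L6 myotubes held 7 days in 23.5 mM glucose medium, then exposed to peptide for 8 h or ALA for 3 h. Whole-cell lysates were made in ice-cold lysis buffer, and 5−60 μg protein was run on 10−12% SDS-PAGE. Blots were probed for total and phosphorylated JNK (p-54, p-46) and α-tubulin. Band densities were normalized to total JNK. Two-tailed Student's t test.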

[9] = Potency index, ratio of Histidine EC50 to compound EC50 for inhibition of H2O2-induced ROS production; assay type: functional
L6 [10] = assay: Effect on human myc epitope-tagged total GLUT4 level overexpressed in rat L6 cells at 25 uM after 8 hrs by Western blotting analysis; assay type: functional, cell-based
Procedure, shortened: (§2)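 Whole-cell lysates of GLUT1myc- or GLUT4myc-overexpressing L6 myotubes were made after the same treatments as in the surface assay. Western blots were run for total transporter content.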

L6 [11] = assay: Antioxidant activity in rat L6 cells assessed as trolox equivalents of ABTS free radical scavenging activity at 25 uM after 12 hrs by ELISA reader analysis in presence of 23.5 mM D-glucose; assay type: functional, cell-based
Procedure, shortened: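 L6 myotubes in αMEM with 2% FCS and 5.5 or 23.5 mM glucose were treated with peptide (25 μM, 12 h) or ALA (2 mM, 2 h), vehicle 0.1% DMSO. Cells were lysed (Tris pH 7.5, NaCl, NP-40) through three freeze-thaw cycles and centrifuged. Lysates were assayed for metmyoglobin/H2O2-driven ABTS•+ formation. Results are Trolox equivalents per mg protein from a Trolox standard curve, with protein by Bradford.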

L6 [12] = assay: Effect on total GLUT4 level in rat L6 cells at 25 uM after 8 hrs by Western blotting analysis; assay type: functional, cell-based
[13] = target: T1, Solute carrier family 2, facilitated glucose transporter member 1 (Homo sapiens) (UniProt P11166); assay: Induction of human myc epitope-tagged GLUT1 translocation to plasma membrane overexpressed in rat L6 cells at 25 uM after 8 hrs by immunocolorimetric analysis in presence of 23.5 mM D-glucose; assay type: cell-based
T1 sequence (whole entry): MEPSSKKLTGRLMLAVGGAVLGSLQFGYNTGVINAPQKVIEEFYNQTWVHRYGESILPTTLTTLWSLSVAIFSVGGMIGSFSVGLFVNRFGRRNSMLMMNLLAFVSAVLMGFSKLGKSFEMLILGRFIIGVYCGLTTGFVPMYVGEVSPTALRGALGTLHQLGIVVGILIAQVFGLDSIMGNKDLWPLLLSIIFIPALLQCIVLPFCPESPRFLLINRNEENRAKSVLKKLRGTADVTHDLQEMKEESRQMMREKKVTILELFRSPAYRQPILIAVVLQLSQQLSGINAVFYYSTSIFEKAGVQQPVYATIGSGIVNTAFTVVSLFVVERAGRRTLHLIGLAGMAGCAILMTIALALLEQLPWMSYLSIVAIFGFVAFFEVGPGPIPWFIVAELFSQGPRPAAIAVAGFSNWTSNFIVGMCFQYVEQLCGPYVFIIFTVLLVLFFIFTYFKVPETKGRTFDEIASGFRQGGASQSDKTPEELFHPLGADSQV
Procedure, shortened: (§3)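 L6 myotubes overexpressing GLUT1myc or GLUT4myc were held 9 h in serum-free αMEM with 0.5% BSA and 23.5 mM glucose. They received peptide (25 μM) or 0.1% DMSO over the last 8 h, and insulin (100 nM) or ALA (2 mM) over the last 30 min. Live cells were labelled with anti-c-Myc (1:200) and fixed in 3% formaldehyde. HRP anti-rabbit IgG (1:2000) and OPD were added, and absorbance was read at 492 nm.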

L6 [14] = assay: Antiapoptotic activity in rat L6 cells assessed as suppression of 23.5 mM D-glucose-induced JNK-54 phosphorylation at 25 uM after 8 hrs by Western blot analysis; assay type: functional, cell-based; procedure, shortened: as §1
L6 [15] = assay: Antihyperglycemic activity in rat L6 cells assessed as increase in [3H]dGlc uptake after 12 hrs by liquid scintillation counting analysis; assay type: functional, cell-based
Procedure, shortened: (§4)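 Differentiated L6 myotubes were preincubated 24 h in αMEM with 2% FCS and 5.5 or 23.5 mM D-glucose, then switched to FCS-free medium with 0.5% BSA 4 h before the assay. Peptide was given for 12 h or ALA for 30 min, vehicle 0.1% DMSO. After PBS rinses, cells took up 0.1 mM dGlc plus [3H]dGlc (1.3 μCi mL−1) for 5 min at room temperature. Cells were lysed in 0.1% SDS and counted by scintillation. Uptake is expressed as % of the DMSO basal rate.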

L6 [16] = assay: Effect on human myc epitope-tagged total GLUT1 level overexpressed in rat L6 cells at 25 uM after 8 hrs by Western blotting analysis; assay type: functional, cell-based; procedure, shortened: as §2
[17] = target: T2, Solute carrier family 2, facilitated glucose transporter member 4 (Homo sapiens) (UniProt P14672); assay: Induction of human myc epitope-tagged GLUT4 translocation to plasma membrane overexpressed in rat L6 cells at 25 uM after 8 hrs by immunocolorimetric analysis in presence of 23.5 mM D-glucose relative to insulin; assay type: cell-based; procedure, shortened: as §3
T2 sequence (whole entry): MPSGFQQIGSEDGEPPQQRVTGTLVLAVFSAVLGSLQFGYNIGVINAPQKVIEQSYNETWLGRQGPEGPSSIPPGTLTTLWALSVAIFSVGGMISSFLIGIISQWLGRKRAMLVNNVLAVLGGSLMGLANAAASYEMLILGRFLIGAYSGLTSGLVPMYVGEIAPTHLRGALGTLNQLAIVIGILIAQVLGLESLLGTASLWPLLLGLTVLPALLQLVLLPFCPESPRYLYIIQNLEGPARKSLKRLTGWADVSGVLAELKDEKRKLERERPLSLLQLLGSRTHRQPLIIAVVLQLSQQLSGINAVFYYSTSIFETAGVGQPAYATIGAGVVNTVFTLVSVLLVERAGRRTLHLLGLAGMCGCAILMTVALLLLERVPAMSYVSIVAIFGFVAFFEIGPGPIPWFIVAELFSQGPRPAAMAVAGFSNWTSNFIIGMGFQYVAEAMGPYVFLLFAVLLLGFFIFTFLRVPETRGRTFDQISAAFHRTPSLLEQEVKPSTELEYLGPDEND

L6 [18] = assay: Antihyperglycemic activity in rat L6 cells assessed as increase in [3H]dGlc uptake at 5 uM after 12 hrs by liquid scintillation counting analysis; assay type: functional, cell-based; procedure, shortened: as §4
[19] = Antioxidant activity assessed as inhibition of H2O2-induced hydroxyl radical formation by EPR spectroscopic analysis in absence of Fe2+; assay type: functional
L6 [20] = assay: Potency index, ratio of compound activity to ALA activity for increase in [3H]dGlc uptake in rat L6 cells; assay type: functional
Procedure, shortened: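 L6 myotubes (differentiated in αMEM, 2% FCS) preincubated 24 h in 23.5 mM D-glucose, then 4 h serum-free with 0.5% BSA. Peptide at increasing concentrations for 12 h, or ALA 2 mM for 30 min; vehicle 0.1% DMSO. Uptake: 0.1 mM dGlc plus [3H]dGlc 1.3 μCi/mL in PBS pH 7.4, 5 min RT; SDS lysis, scintillation counting, % of vehicle basal. Ratio compares concentrations giving similar uptake.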

L6 [21] = assay: Effect on total GLUT1 level in rat L6 cells at 25 uM after 8 hrs by Western blotting analysis; assay type: functional, cell-based
L6 [22] = assay: Cytoprotective activity in rat L6 cells assessed as increase in glucose oxidase-reduced cell survival at 25 uM incubated for 12 hrs prior to glucose oxidase challenge measured after 5 hrs by MTT assay in presence of 23.5 mM D-glucose; assay type: functional, cell-based
Procedure, shortened: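 L6 myotubes were kept 7 days in 23.5 mM glucose. They were pretreated with peptide (25 μM, 12 h) or ALA (2 mM, 30 min), vehicle 0.1% DMSO, at 37 °C. Glucose oxidase (50 mU mL−1) was then added for 5 h to generate H2O2. Viability was read by MTT.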

- pEC50 [1]: 6.40
- Activity [2]: Active
- pEC50 [3]: 5.52
- degraded at 730.5 h [4]: < 5%
Compound: NCCCC[C@H]1NC(=O)[C@H](Cc2c[nH]cn2)NC(=O)[C@@H](Cc2c[nH]cn2)NC(=O)[C@H](Cc2c[nH]cn2)NC(=O)[C@@H](Cc2c[nH]cn2)NC(=O)[C@H](Cc2c[nH]c3ccccc23)NC(=O)[C@@H](Cc2c[nH]c3ccccc23)NC(=O)[C@H](Cc2c[nH]cn2)NC1=O

- Activity [5]: Active
- pEC50 [1]: 6.52
- Drug uptake [6]: Active
Compound: O=C1N[C@H](CCCCNc2ccc([N+](=O)[O-])c3nonc23)C(=O)N[C@@H](Cc2c[nH]cn2)C(=O)N[C@H](Cc2c[nH]c3ccccc23)C(=O)N[C@@H](Cc2c[nH]c3ccccc23)C(=O)N[C@H](Cc2c[nH]cn2)C(=O)N[C@@H](Cc2c[nH]cn2)C(=O)N[C@H](Cc2c[nH]cn2)C(=O)N[C@H]1Cc1c[nH]cn1

- Activity [13]: Active
- Activity [17]: 60%
Compound: NCCCC[C@H]1NC(=O)[C@H](Cc2c[nH]cn2)NC(=O)[C@@H](Cc2c[nH]c3ccccc23)NC(=O)[C@H](Cc2c[nH]c3ccccc23)NC(=O)[C@@H](Cc2c[nH]cn2)NC(=O)[C@H](Cc2c[nH]cn2)NC(=O)[C@@H](Cc2c[nH]cn2)NC(=O)[C@H](Cc2c[nH]cn2)NC1=O
- Activity (L6 [7]): Active
- Activity (L6 [8]): Active
- Ratio EC50 [9]: 15
- Activity (L6 [10]): inactive
- Activity (L6 [11]): Active
- Activity (L6 [12]): inactive
- inhibition [3]: Dose-dependent effect
- Activity (L6 [14]): Active
- Activity (L6 [15]): Dose-dependent effect
- Activity (L6 [16]): inactive
- Activity (L6 [18]): Active
- inhibition [19]: Active
- Ratio (L6 [20]): 80
- Activity (L6 [21]): inactive
- Activity (L6 [22]): Active

- pEC50 [1]: 6.70
Compound: NCCCC[C@H]1NC(=O)[C@H](Cc2c[nH]cn2)NC(=O)[C@@H](Cc2c[nH]c3ccccc23)NC(=O)[C@H](Cc2c[nH]c3ccccc23)NC(=O)[C@@H](Cc2c[nH]cn2)NC(=O)[C@H](Cc2c[nH]cn2)NC(=O)[C@@H](Cc2c[nH]cn2)NC(=O)[C@H](CO)NC1=O
- Ratio EC50 [9]: 30
